The structures appear in SMILES notation.

Data on four compounds can be found in ChEMBL document CHEMBL1146746, “Propargylic sulfones possessing a 2-nitroimidazole function: novel hypoxic-cell radiosensitizers with intracellular non-protein thiol depletion ability” (Bioorg Med Chem Lett, 2004).

Data set [1] can be described thus: Second order rate constant was determined for the reaction of compound with GSH in phosphate buffer at a pH of 8.5. The gist of the method:
(§1)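 Test compound and GSH reacted in phosphate buffer at 37 °C, pH 7.5 for lines 2 and 3 and pH 8.5 for line 4. Aliquots were taken at set times and quenched into phosphate buffer containing 0.2 mM Ellman's reagent (DTNB). Unreacted GSH was measured by UV absorbance at 412 nm. Second-order rate constant k₂ for nucleophilic GSH addition is given in mM⁻¹ h⁻¹.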

Data set [2] is described as follows: Partition coefficient in octanol to water system. Format: physicochemical.
The nature of data set [3]: Second order rate constant determined for the reaction of compound with GSH in phosphate buffer at a pH of 7.5. An outline of the steps: as §1
The nature of data set [4]: Second order rate constant was determined for the reaction of compound with GSH in phosphate buffer at a pH of 7.5. An outline of the steps:
as §1

On to `CC(=O)OC(CC#CCSc1ccc([N+](=O)[O-])cc1)Cn1ccnc1[N+](=O)[O-]` (stereo not given), for which the k2 in data set [1] was 0.8 m M-1 hr-1.

In turn, `CC(=O)OC(CC#CCS(=O)(=O)c1ccc([N+](=O)[O-])cc1)Cn1ccnc1[N+](=O)[O-]` (stereo not given) showed a Po/w in data set [2] of 15. The k2 in data set [1] is 17 m M-1 hr-1; in data set [3], 3 m M-1 hr-1.

With `O=C(O)CCC(=O)OC(CC#CCS(=O)(=O)c1ccc([N+](=O)[O-])cc1)Cn1ccnc1[N+](=O)[O-]` (stereo not given), in data set [2], the Po/w was 2.2. The k2 in data set [4] is 1.1 m M-1 hr-1; in data set [1], 8.6 m M-1 hr-1.

`CC(=O)OC(CC#CCS(=O)(=O)c1ccccc1)Cn1ccnc1[N+](=O)[O-]` (stereo not given) yielded a Po/w in data set [2] of 22.2. Also, the values for the k2 in data set [4] and in data set [1] were 0.2 m M-1 hr-1 and 0.7 m M-1 hr-1, respectively.
